In ChEMBL document CHEMBL1949587 (Bioorg Med Chem, 2012):
Values after ≈ are worked out from the molar mass of the structure shown. Active and inactive are the calls of the source. The calls are words filed in the database; no cut-off is given here.

How the values were obtained:
HUVEC [1] = experiment: Antiangiogenic activity in HUVEC assessed as inhibition of VEGF-induced cell proliferation after 4 days; type: functional, cell-based; conditions: Homo sapiens, 96 h
Outline: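 HUVECs maintained in RPMI1640 with 10% FCS, 50 μg/mL heparin and ECGS, then seeded at 3000 cells/well in RPMI1640 with 5% FCS and 20 ng/mL VEGF, with compound at serially diluted concentrations. Incubated at 37 °C, 5% CO₂. Read-out is Cell Counting Kit-8, absorbance at 450 nm. Inhibition = (1−T/C)×100 against untreated control.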

HCT-116 = experiment: Antiproliferative activity against human HCT116 cells; type: cell-based
HUVEC [2] = experiment: Selectivity ratio of IC50 for human HCT116 cells to IC50 for HUVEC cells
[3] = Clearance in mouse liver microsome at 5 uM after 60 mins by LC-MS/MS analysis; type: ADME; conditions: liver microsomes, read-out: CLH
Outline: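 Test compound at 5 µM incubated with mouse liver microsomes, 1.0 mg protein/mL, in 50 mM potassium phosphate pH 7.4 at 37 °C. Started by adding NADPH generating system (glucose 6-phosphate 3.2 mM, β-NADP 2.6 mM, MgCl2 6.5 mM). Substrate depletion measured against internal standard. Intrinsic clearance is the first-order decay constant normalized to protein.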

[4] = Solubility of the compound in fasted state simulated intestinal fluid at 10 mM after 2 hrs by HPLC-UV analysis; type: physicochemical
Outline: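 Triplicate samples made from 10 mM DMSO stocks. DMSO evaporated (1 h), residue dissolved in FaSSIF and shaken 2 h. Solutions filtered, filtrate analysed by UV or HPLC-UV against a four-point calibration curve from the stocks. Result in µg/mL.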

Calu-6 [5] = experiment: Antitumor activity against human Calu6 cells xenografted in BALB/c mouse assessed as tumor growth inhibition at 300 mg/kg, po for 11 days relative to control; type: functional; conditions: Calu-6, 264 h, read-out: TGI
Outline: (§1)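 Calu-6 cells in Hanks' balanced salt solution implanted s.c. in the flank of female Balb/c nude mice, 5.0×10⁶ per mouse. Oral dosing once daily for 11 days, starting at tumor volume 150 mm³. Volume = 1/2 × long × short². Tumor growth inhibition taken from change in volume of the treated group against change in controls.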

[6] = biological target: Vascular endothelial growth factor receptor 2 (Homo sapiens, UniProt P35968); experiment: Inhibition of VEGFR2
[7] = Lipophilicity, log D of the compound at pH 7; type: physicochemical; conditions: buffer
Calu-6 [8] = experiment: Antiangiogenic activity in human Calu6 cells xenografted in BALB/c mouse assessed as microvessel density reduction at 300 mg/kg, po after 11 days by immunohistochemical staining method; type: functional; parameters: scale not given: the % may be the effect or the level left
Outline: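 Female Balb/c nude mice given Calu-6 cells s.c. in the flank, 5.0×10⁶ cells per mouse. Dosing was oral, once daily for 11 days, starting once tumors reached 150 mm³. Tumors taken 24 h after the last dose and frozen-sectioned from the mid-portion. Vessels stained with anti-mouse CD31 and counted by image analysis. Density decrease expressed against control.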

Calu-6 [9] = experiment: Antitumor activity against human Calu6 cells xenografted in BALB/c mouse assessed as tumor growth inhibition at 600 mg/kg, po for 11 days relative to control; type: functional; conditions: Calu-6, 264 h, read-out: TGI; outline: as §1
[10] = Toxicity in human Calu6 cells xenografted po dosed BALB/c mouse assessed as body weight change administered qd for 11 days; conditions: in vivo
Calu-6 [11] = experiment: Antitumor activity against human Calu6 cells xenografted in BALB/c mouse assessed as tumor growth inhibition at 80 mg/kg, po qd for 11 days; type: functional, organism-based; parameters: dose 80 mg/kg
Outline: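 Female Balb/c nude mice carried s.c. flank Calu-6 xenografts, 5.0×10⁶ cells in Hanks' solution. At 200 mm³, mice were randomized into 4 groups (n = 5): vehicle, 150 mg/kg, sunitinib 80 mg/kg, or both. Each group dosed orally once daily for 11 days. Volume = 1/2 × long × short². Inhibition from volume change against control.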

[12] = dose 600 mg/kg, in the assay text read “600 mg/kg” for “300 mg/kg”

Sequence of Vascular endothelial growth factor receptor 2 (P35968 whole entry): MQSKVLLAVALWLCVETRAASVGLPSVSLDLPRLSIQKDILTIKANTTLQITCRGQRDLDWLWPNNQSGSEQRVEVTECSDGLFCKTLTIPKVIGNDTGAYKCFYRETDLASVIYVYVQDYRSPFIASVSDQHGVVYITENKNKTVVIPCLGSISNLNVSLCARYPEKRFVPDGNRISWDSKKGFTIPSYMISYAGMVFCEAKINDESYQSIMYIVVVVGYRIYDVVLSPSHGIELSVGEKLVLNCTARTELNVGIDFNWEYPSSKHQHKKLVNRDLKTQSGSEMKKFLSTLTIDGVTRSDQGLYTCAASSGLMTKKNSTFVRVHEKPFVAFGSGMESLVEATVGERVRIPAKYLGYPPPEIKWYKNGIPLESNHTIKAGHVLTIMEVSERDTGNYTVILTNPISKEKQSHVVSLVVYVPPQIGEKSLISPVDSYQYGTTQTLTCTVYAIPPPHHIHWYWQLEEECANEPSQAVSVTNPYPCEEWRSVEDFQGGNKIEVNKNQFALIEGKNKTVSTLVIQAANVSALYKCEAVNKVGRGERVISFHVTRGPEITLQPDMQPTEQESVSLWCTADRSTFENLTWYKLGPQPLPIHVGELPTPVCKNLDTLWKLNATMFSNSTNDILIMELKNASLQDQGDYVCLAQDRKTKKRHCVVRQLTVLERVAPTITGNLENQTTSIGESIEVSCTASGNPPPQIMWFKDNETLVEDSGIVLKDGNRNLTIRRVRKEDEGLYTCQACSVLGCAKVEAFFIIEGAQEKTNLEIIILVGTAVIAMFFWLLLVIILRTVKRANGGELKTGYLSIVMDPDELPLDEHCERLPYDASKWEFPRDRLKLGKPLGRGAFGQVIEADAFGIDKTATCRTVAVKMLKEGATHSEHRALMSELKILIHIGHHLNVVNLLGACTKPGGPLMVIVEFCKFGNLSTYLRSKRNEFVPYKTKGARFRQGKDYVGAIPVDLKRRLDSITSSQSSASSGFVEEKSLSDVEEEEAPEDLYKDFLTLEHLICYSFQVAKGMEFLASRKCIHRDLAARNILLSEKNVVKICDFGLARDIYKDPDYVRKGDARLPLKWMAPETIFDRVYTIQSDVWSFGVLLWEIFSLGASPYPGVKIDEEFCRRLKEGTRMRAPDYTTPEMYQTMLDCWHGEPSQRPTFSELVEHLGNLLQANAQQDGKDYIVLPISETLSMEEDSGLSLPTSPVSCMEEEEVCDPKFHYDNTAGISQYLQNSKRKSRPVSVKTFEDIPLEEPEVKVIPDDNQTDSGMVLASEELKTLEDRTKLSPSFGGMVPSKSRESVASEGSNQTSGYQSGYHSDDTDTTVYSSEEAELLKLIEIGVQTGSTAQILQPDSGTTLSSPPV

SMILES | IC50 (HUVEC [1]) | IC50 (HCT-116) | Ratio IC50 (HUVEC [2]) | microsomal CLint at 5 µM [3] | other results
COc1ccc(C#N)cc1COc1ccc(Cl)c(C)c1 | 1500 nM | > 50 µM | >33 | – | –
COc1ccc(C(N)=O)cc1/C=C/c1ccccc1Cl | 23000 nM | > 50 µM | 2.2 | – | –
COc1ccc(C(N)=O)cc1/C=C/c1cccc(F)c1 | 8300 nM | > 50 µM | >6 | – | –
COc1ccc(C(=O)NCCO)cc1/C=C/c1ccc(Cl)cc1 | 910 nM | 17 µM | 19 | 73 µL/min/mg | solubility at 2 h, 10000 µM [4]: 16 µg/mL (≈ 48.2 µM)
COc1ccc(C(N)=O)cc1/C=C/c1ccc(Cl)cc1 | 87 nM | 7.1 µM | 82 | 110 µL/min/mg | inhibition in vivo at 300 mg/kg (Calu-6 [5]): 71%; solubility at 2 h, 10000 µM [4]: 16 µg/mL (≈ 55.6 µM); IC50 [6]: > 50 µM; logD [7]: 4; Activity (Calu-6 [8]; dose 300 mg/kg): 60%
COc1ccc(C(=O)NCC(O)CO)cc1/C=C/c1ccc(Cl)cc1 (stereo not given) | 400 nM | 12 µM | – | 10 µL/min/mg | solubility at 2 h, 10000 µM [4]: 317 µg/mL (≈ 876 µM)
COc1ccc(C(N)=O)cc1/C=C/c1ccc(Cl)cc1Cl | 2600 nM | > 50 µM | >19 | – | –
COc1ccc(C(N)=O)cc1/C=C/c1ccccc1C | 2300 nM | 11 µM | 4.8 | – | –
COc1ccc(C(N)=O)cc1/C=C/c1ccc(C)cc1 | 1600 nM | 48 µM | 30 | – | –
CN1CCN(CCOc2ccc(C(N)=O)cc2/C=C/c2ccc(Cl)cc2)CC1 | 9500 nM | 7.5 µM | 0.8 | 251 µL/min/mg | solubility at 2 h, 10000 µM [4]: 164 µg/mL (≈ 410 µM)
CN(C)CCOc1ccc(C(N)=O)cc1/C=C/c1ccc(Cl)cc1 | 8400 nM | 4.9 µM | 0.6 | 288 µL/min/mg | solubility at 2 h, 10000 µM [4]: 109 µg/mL (≈ 316 µM)
COc1ccc(C(N)=O)cc1C(=O)Nc1ccc(Cl)cc1 | 5500 nM | > 50 µM | >9 | 16 µL/min/mg | solubility at 2 h, 10000 µM [4]: 5 µg/mL (≈ 16.4 µM)
COc1ccc(C(N)=O)cc1/C=C/c1ccccc1 | 2400 nM | 36 µM | 15 | – | –
COc1ccc(C(N)=O)cc1COc1ccc(Cl)c(C)c1 | 640 nM | > 50 µM | >78 | 414 µL/min/mg | inhibition in vivo at 600 mg/kg (Calu-6 [9]): 14%; IC50 [6]: > 50 µM; Activity (Calu-6 [8]; [12]): 0%
Cc1cc(OCc2cccc(C#N)c2)ccc1Cl | 11000 nM | 45 µM | 4.1 | – | –
COc1ccc(C(C)=O)cc1COc1ccc(Cl)cc1 | 1200 nM | 39 µM | 33 | – | –
COc1ccc(C(N)=O)cc1/C=C/c1cccc(C)c1 | 3900 nM | 23 µM | 5.9 | – | –
COc1ccc(C(=O)NC(CO)CO)cc1/C=C/c1ccc(Cl)cc1 | 1500 nM | 14 µM | 9.3 | 8 µL/min/mg | solubility at 2 h, 10000 µM [4]: 251 µg/mL (≈ 694 µM)
COc1ccc(C(C)=O)cc1COc1ccc(Cl)c(C)c1 | 1300 nM | 34 µM | 26 | – | inhibition in vivo at 600 mg/kg (Calu-6 [9]): 34%; IC50 [6]: > 50 µM; Activity (Calu-6 [8]; [12]): 15%
COc1ccc(C(=O)O)cc1COc1ccc(Cl)c(C)c1 | > 50000 nM | > 50 µM | – | – | –
COc1ccc(C(N)=O)cc1/C=C/c1cccc(Cl)c1 | 24000 nM | 15 µM | 0.6 | – | –
CCc1ccc(OC)c(COc2ccc(Cl)c(C)c2)c1 | 40000 nM | 43 µM | 1.1 | – | –
COc1ccc(C(N)=O)cc1/C=C/c1ccccc1OC(F)(F)F | 8900 nM | 36 µM | 4 | – | –

SMILES | IC50 (HUVEC [1]) | IC50 (HCT-116) | Ratio IC50 (HUVEC [2]) | microsomal CLint at 5 µM [3] | other results
CCCOc1ccc(C(N)=O)cc1/C=C/c1ccc(Cl)cc1 | 1300 nM | > 50 µM | 38 | 83 µL/min/mg | solubility at 2 h, 10000 µM [4]: 4 µg/mL (≈ 12.7 µM)
COc1ccc(C(N)=O)cc1/C=C/c1ccc(Br)cc1 | 560 nM | 22 µM | 39 | – | –
CCOc1ccc(C(N)=O)cc1/C=C/c1ccc(Cl)cc1 | 190 nM | 1.7 µM | 8.9 | 123 µL/min/mg | solubility at 2 h, 10000 µM [4]: 10 µg/mL (≈ 33.1 µM)
COc1ccc(C(N)=O)cc1/C=C/c1ccc(C(F)(F)F)cc1 | 880 nM | 35 µM | 40 | – | –
COc1ccc(C(N)=O)cc1/C=C/c1cccc(C#N)c1 | 49000 nM | 19 µM | 0.4 | – | –
COc1ccc(C(N)=O)cc1/C=C/c1ccc(C#N)cc1 | 3100 nM | 16 µM | 5.2 | – | –
CCN(CC)CCNC(=O)c1c(C)[nH]c(/C=C2\C(=O)Nc3ccc(F)cc32)c1C [SUNITINIB] | – | – | – | – | MTD at 264 h [10]: 80 mg/kg; TGI (Calu-6 [11]): Active
COC(=O)c1ccc(OC)c(COc2ccc(Cl)c(C)c2)c1 | 2300 nM | 23 µM | 10 | – | –
COc1ccc(C(N)=O)cc1/C=C/c1ccc([N+](=O)[O-])cc1 | 4700 nM | 22 µM | 4.7 | – | –
COc1ccc(C(N)=O)cc1/C=C/c1ccccc1F | 2000 nM | 26 µM | 13 | – | –
COc1ccc(C(N)=O)cc1/C=C/c1ccc(Cl)c(Cl)c1 | 560 nM | 11 µM | 20 | – | –
NC(=O)c1ccc(OCCOCCO)c(/C=C/c2ccc(Cl)cc2)c1 | 11000 nM | 38 µM | – | 247 µL/min/mg | solubility at 2 h, 10000 µM [4]: 74 µg/mL (≈ 205 µM)
CCNC(=O)c1ccc(OC)c(/C=C/c2ccc(Cl)cc2)c1 | 160 nM | 15 µM | 94 | 187 µL/min/mg | solubility at 2 h, 10000 µM [4]: 9 µg/mL (≈ 28.5 µM)
COc1ccc(C(N)=O)cc1COc1ccc(Cl)cc1 | 660 nM | > 50 µM | >75 | 97 µL/min/mg | inhibition in vivo at 600 mg/kg (Calu-6 [9]): 62%; IC50 [6]: > 50 µM; Activity (Calu-6 [8]; [12]): 27%
COc1ccc(C(N)=O)cc1/C=C/c1ccc(Cl)cc1F | 1700 nM | > 10 µM | >5.9 | – | –
COc1ccc(C(=O)N(C)C)cc1/C=C/c1ccc(Cl)cc1 | 2500 nM | 35 µM | 14 | – | –
COc1ccc(C(N)=O)cc1/C=C/c1ccc(F)cc1 | 2100 nM | 24 µM | 11 | – | –
COc1ccccc1/C=C/c1cc(C(N)=O)ccc1OC | 5700 nM | > 50 µM | >8.8 | – | –
COc1ccc(C(C)=O)cc1COc1cccc(C)c1 | 2800 nM | 24 µM | 8.6 | – | –
COc1ccc(/C=C/c2cc(C(N)=O)ccc2OC)cc1 | 8800 nM | 19 µM | 2.2 | – | –
COc1ccc(C(N)=O)cc1/C=C/c1ccc(C(C)(C)C)cc1 | 370 nM | 20 µM | 54 | – | –
CNC(=O)c1ccc(OC)c(/C=C/c2ccc(Cl)cc2)c1 | 190 nM | 16 µM | 84 | 331 µL/min/mg | solubility at 2 h, 10000 µM [4]: 24 µg/mL (≈ 79.5 µM)
COc1ccc(C(N)=O)cc1/C=C\c1ccc(Cl)cc1 | 2900 nM | 29 µM | 10 | 544 µL/min/mg | solubility at 2 h, 10000 µM [4]: 137 µg/mL (≈ 476 µM)
